This is one part of a sample in which hits are shown more often than they occur.
eIF2B yeast act: modulators of yeast eIF2B activity | S. cerevisiae eIF2B-epsilon R284H, GCN4-lacZ luminescence | inhibition, % at 25 µM (by protocol) | 27,000 compounds, 0.91% hits | AID 688;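 active = mutant luminescence inhibited past about 50% while wild type luminescence and mutant growth stay under set limits, limit read from the data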
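Times: 16 h growth with compound at 30 °C, 90 min Beta-Glo step; Assay system: yeast eIF2B-epsilon R284H mutant carrying GCN4–beta-galactosidase fusion; Measure: % inhibition of reporter signal and growth versus controls; Dosing: one concentration, 25 µM, 0.25% DMSO; Buffer or medium: YPD yeast growth medium; Measured by: Beta-Glo luminescence plus absorbance at 595 nm.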
Large screens that a line does not name were inactive.

CCOC(=O)c1cnn2c(C(F)(F)F)cc(-c3ccccc3)nc12	none
COC(=O)c1nn2c(C(F)(F)F)cc(-c3ccc(Br)o3)nc2c1Br	eIF2B yeast act 54.1
N#CC(C(=O)OC1CCCCC1)c1nc2ccccc2nc1N1CCOCC1 (configuration not stated)	eIF2B yeast act 51.4
CCOC(=O)c1csc(NC(=O)CSc2nnnn2CC)n1	none
Cc1sc(-n2c(C)cc(C=O)c2C)c(C(=O)O)c1C	none
COc1ccc(C(=O)COC(=O)CN2C(=O)NC(C)(C)C2=O)cc1OC	eIF2B yeast act 60.0
CCCCNCC(=O)Nc1sc(C)c(C)c1C(=O)OCC	none
COc1cc(OC)cc(C(=O)NC2CC3CCC(C2)N3Cc2ccco2)c1 (configuration not stated)	none
COc1ccc2cc(C(=O)N3CCCCCC3)sc(=O)c2c1OC	none
Cc1ccc2c(c1)N(CC(=O)N1CCCCCC1)C(=O)CO2	none
Cc1nnc(N2CCN(C)CC2)c2nn(-c3ccc(Cl)cc3)c(C)c12	none
CCCc1nnc(NC(=O)CCC(=O)Nc2ccc(F)cc2)s1	none
CC(C)n1c(CNC(=O)c2ccccc2)nc2ccccc21	none
COC(=O)c1cc2nc(-c3ccc(OC)cc3)cc(C(F)(F)F)n2n1	none
CCC(CC)COC(=O)C(C#N)c1nc2ccccc2nc1N1CCOCC1 (configuration not stated)	none
Cc1[nH]c2c(C)cccc2c(=O)c1Br	none
CCc1nc(SCC(=O)N2CCN(C(=O)c3ccco3)CC2)c2c3c(sc2n1)CCCC3	none
CCC1(C)CC(C(CC(=O)O)c2ccc(C)cc2)CCO1 (configuration not stated)	none
CN(Cc1c(F)cccc1Cl)c1nnnn1-c1ccccc1	none
CCC(=O)N1CCc2cc(S(=O)(=O)NC(C(=O)NCc3ccccc3)C(C)C)ccc21 (configuration not stated)	eIF2B yeast act 55.1
Cc1csc(NC(=O)CCn2c(=O)sc3ccccc32)n1	none
Cc1ccc2c(c1)N(CC(=O)NCc1cccnc1)C(=O)CO2	eIF2B yeast act 58.7
COc1ccc2cc3c(N)c(C(=O)N4CCCC4)sc3nc2c1	eIF2B yeast act 54.3
Cc1ccc(OCCCC(=O)Nc2ccc3c(c2)OCO3)cc1	none
CC(C)CNC(=O)CCc1c[nH]c2ccccc12	none
CN(Cc1c(F)cccc1Cl)c1ccc(S(=O)(=O)N2CCOCC2)cn1	eIF2B yeast act 57.4
CCCC(=O)N1CCN(C2=NS(=O)(=O)c3ccccc32)CC1	none
C=CCc1c(C)c(C#N)c2nc3ccccc3n2c1N1CCN(C)CC1	none
CCOC(=O)c1c(NC(=O)CSc2nnnn2CC)sc(C)c1C	none
CCN1CCN(c2cc(-c3ccccc3)nc3cc(-c4cccc(F)c4)nn23)CC1	eIF2B yeast act 53.2
COc1cccc(S(=O)(=O)N2CCOCC2)c1	none
O=C(Nc1ccc2c(c1)OCO2)c1cccc(F)c1	none
CCC(Sc1nc2sc(C(=O)OC)c(C)c2c(=O)n1N)C(=O)NCC1CCCO1 (configuration not stated)	eIF2B yeast act 50.3
COc1cc(-c2ccc(NC(=O)CN3CCCCC3)c(OC)c2)ccc1NC(=O)CN1CCCCC1	none
Cc1cc(C)cc(N2CC34C=CC(O3)C(C(=O)OCC(=O)NCc3ccco3)C4C2=O)c1 (configuration not stated)	none
Cc1nc(N2CCN(C(=O)c3ccco3)CC2)c2c3c(sc2n1)CCCC3	eIF2B yeast act 52.6
CCC(=O)NCCSc1c[nH]c2ccccc12	eIF2B yeast act 61.5
CCOc1ncccc1C(=O)OCc1cc(=O)n2c(n1)sc1ccccc12	none
CCCc1nnc(NC(=O)CN2C(=O)c3ccccc3C2=O)s1	none
O=C(O)c1ccc(-n2nnnc2Oc2cccc3cccnc23)cc1	none
CCCCCOC(=O)Nc1nnc(CCC)s1	eIF2B yeast act 50.6
CCC(=O)N1CCc2cc(S(=O)(=O)NC(C(=O)NCc3ccc(F)cc3)C(C)C)ccc21 (configuration not stated)	none
CC(C)CCOc1ccc(C(=O)CCNC(C)C(=O)O)cc1 (configuration not stated)	none
Cc1cc(N2CCN(C(=O)c3ccco3)CC2)n2nc(-c3cccc(F)c3)cc2n1	none
Cc1nc2ccccc2n1CCC(=O)Nc1cccc(F)c1	none
Cc1csc(NC(=O)CSc2nc(C)cs2)n1	none
O=S(=O)(NCC1CCCO1)c1ccc(S(=O)(=O)N(Cc2ccc(F)cc2)C2CCCCC2)cc1 (configuration not stated)	none
CCOC(=O)c1c(N)sc(C(=O)N2CCCCC2)c1C	none
CCn1c(CNc2nc3ccccc3n2C(C)C)nc2ccccc21	eIF2B yeast act 53.2
c1ccc(CNCc2ccc3c(c2)OCO3)nc1	none
Cc1csc(NC(=O)c2cccn2C)n1	eIF2B yeast act 51.1
N#C/C(C(=O)Oc1ccccc1)=C1/Nc2ccccc2-c2ccccc21	none
Cc1ccc(S(=O)(=O)N(C)CCCC(=O)N2CCN(C=O)CC2)cc1	none
O=C(Nc1ccc(O)cc1)C1CC=CCC1 (configuration not stated)	none
CCOC(=O)CCNC(C(=O)OCC)c1ccccc1 (configuration not stated)	none
CCC(Sc1nc2sc(C(=O)OC)c(C)c2c(=O)n1N)C(=O)N(CC)CC (configuration not stated)	none
COc1ccc(C(=O)COC(=O)c2ccc(OC)c(OC)c2)cc1OC	none
O=c1cc(CSc2nnc(-c3ccco3)o2)c2ccccc2[nH]1	none
COC(=O)c1ccc(S(=O)(=O)NCCSc2nnc3c4ccccc4n(C)c3n2)cc1	none
CC(OC(=O)CN1C(=O)NC(C)(C)C1=O)C(=O)c1ccccc1 (configuration not stated)	none
O=S1(=O)N=C(N2CCN(Cc3ccccc3)CC2)c2ccccc21	none
CCn1c(NCc2ccccc2Cl)nc2ccccc21	none
Oc1ccccc1-c1nnc(-c2ccc(C(F)(F)F)cc2)o1	eIF2B yeast act 52.8
COc1cccc(C(=O)N(C)c2nnc(-c3ccncc3)s2)c1	none
CC1(C)C(=O)OC(c2cccs2)C(C)(C)C1=O (configuration not stated)	none
CC(C)=CC(=O)Nc1ccc2c(c1)OCO2	eIF2B yeast act 54.2
CC(C)C(=O)N1CCN(C2=NS(=O)(=O)c3ccccc32)CC1	eIF2B yeast act 53.2
CSCCC(C(=O)Nc1ccc2c(c1)OCO2)N1C(=O)c2ccccc2C1=O (configuration not stated)	none
CC(=O)N1CCc2cc(S(=O)(=O)NC(C(=O)NCc3ccccc3)C(C)C)ccc21 (configuration not stated)	none
CC(Sc1c[nH]c2ccccc12)C(=O)O (configuration not stated)	none
COc1ccc(S(=O)(=O)C(C#N)c2nc3ccccc3nc2N2CCC(C)CC2)cc1 (configuration not stated)	none
COCCN1CCN(c2c3c(nc4cc(-c5cccc(F)c5)nn24)CCC3)CC1	none
Cc1nc(N2CCN(c3ccccc3)CC2)c2c3c(sc2n1)CCC3	none
C=C(C)C1Cc2c(C)nn(-c3cc(C)c4ccccc4n3)c2C1 (configuration not stated)	none
CCC(C)NS(=O)(=O)c1ccc(S(=O)(=O)N2CCCC3(CCCCC3)C2)cc1 (configuration not stated)	none
N#CC(C(=O)NC1CCCCC1)c1nc2ccccc2nc1N1CCN(c2ccc(F)cc2)CC1 (configuration not stated)	none
O=C(NCCc1ccccc1)C1CCCN1C(=O)Nc1ccc(F)cc1 (configuration not stated)	none
COc1cccc(-c2nnc(-c3ccc(C(F)(F)F)cc3)o2)c1	none
Cc1ccc2c(c1)N(CCC(=O)NC(C)C)C(=O)CO2	none
Cc1nnc(SC(C)C(=O)NCC2CCCO2)n1-c1ccccc1 (configuration not stated)	none

From PubChem BioAssay
